According to ChEMBL document CHEMBL1142981, “Identification and synthesis of a novel selective partial PPARdelta agonist with full efficacy on lipid metabolism in vitro and in vivo” (J Med Chem, 2007):

Key:
[1] = Half life in Sprague-Dawley rat at 0.43 mg/kg, po; assay type: ADME, organism-based; set-up: dose 0.43 mg/kg, route oral; conditions: in vivo
Procedure, shortened: (§1)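 Male SD rats dosed once i.v. or p.o. (n = 8 per route), vehicle 5% ethanol, 10% HPCD, phosphate buffer pH 7.5-8.0. One animal sacrificed at each of 5, 15, 30, 60, 90, 120, 240 and 360 min; EDTA plasma analysed by high turbulence LC-MS/MS. Each data point represents one animal.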

[2] = target: T1, Peroxisome proliferator-activated receptor alpha (Homo sapiens, UniProt Q07869); assay: Activity at human liver PPAR alpha expressed in HEK293 cells by PPAR-GAL4 transactivation assay; assay type: cell-based
T1 sequence (Q07869 whole entry): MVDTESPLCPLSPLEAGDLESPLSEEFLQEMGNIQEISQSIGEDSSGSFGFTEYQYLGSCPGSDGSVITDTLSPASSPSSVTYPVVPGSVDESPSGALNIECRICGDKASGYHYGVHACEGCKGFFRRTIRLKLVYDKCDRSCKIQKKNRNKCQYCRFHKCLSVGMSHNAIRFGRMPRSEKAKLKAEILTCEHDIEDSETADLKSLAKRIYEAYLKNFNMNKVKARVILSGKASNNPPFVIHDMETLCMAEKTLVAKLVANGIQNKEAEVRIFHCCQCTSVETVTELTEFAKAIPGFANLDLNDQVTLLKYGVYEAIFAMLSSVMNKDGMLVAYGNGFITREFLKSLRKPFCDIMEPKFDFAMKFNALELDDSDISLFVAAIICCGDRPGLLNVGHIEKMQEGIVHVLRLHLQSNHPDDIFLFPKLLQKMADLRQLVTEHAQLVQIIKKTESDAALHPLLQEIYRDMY

[3] = Clearance in Sprague-Dawley rat at 0.20 mg/kg, iv; assay type: ADME, organism-based; set-up: dose 0.2 mg/kg, route intravenous; conditions: in vivo, 0.2 mg/kg; procedure, shortened: as §1
[4] = Plasma Cmax in Sprague-Dawley rat at 0.43 mg/kg, po; assay type: ADME, organism-based; set-up: dose 0.43 mg/kg, route oral
Procedure, shortened: (§2)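 Male SD rats received a single p.o. or i.v. dose (n = 8 per route) in 5% ethanol, 10% HPCD and phosphate buffer, pH 7.5-8.0. At 5, 15, 30, 60, 90, 120, 240 and 360 min one rat was sacrificed per time point. EDTA plasma was assayed by high turbulence LC-MS/MS. Cmax and bioavailability were taken from oral dosing; volume of distribution is at steady state.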

[5] = Volume of distribution in Sprague-Dawley rat at 0.20 mg/kg, iv; assay type: ADME, organism-based; set-up: dose 0.2 mg/kg, route intravenous; conditions: in vivo, 0.2 mg/kg, read-out: Vss; procedure, shortened: as §2
[6] = target: T2, Peroxisome proliferator-activated receptor alpha (Homo sapiens) (UniProt Q07869); assay: Activity at human liver PPAR alpha expressed in HEK293 cells by GAL4 transactivation assay relative to NNC61-4655; assay type: cell-based
T2 sequence (whole entry): T1 sequence (Q07869 whole entry)

L6 [7] = assay: Effect on increase in fatty acid oxidation in rat L6 cells relative to GW-501516; assay type: functional; set-up: concentration or dose not given beside the values
Procedure, shortened: (§3)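 Rat L6 myoblasts differentiated 5 days in 2% serum, then treated 42 h with compound (refreshed at 24 h), followed by 6 h with 0.4 mM palmitate containing [9,10-3H]-palmitic acid on 2% fatty-acid-free BSA. Stopped with 10% TCA; released 3H-H2O collected by overnight equilibration at 50 °C and counted.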

L6 [8] = assay: Effect on fatty acid oxidation in rat L6 cells; assay type: functional, cell-based; procedure, shortened: as §3
[9] = target: T3, Peroxisome proliferator-activated receptor delta (Homo sapiens, UniProt Q03181)
T3 sequence (Q03181 whole entry): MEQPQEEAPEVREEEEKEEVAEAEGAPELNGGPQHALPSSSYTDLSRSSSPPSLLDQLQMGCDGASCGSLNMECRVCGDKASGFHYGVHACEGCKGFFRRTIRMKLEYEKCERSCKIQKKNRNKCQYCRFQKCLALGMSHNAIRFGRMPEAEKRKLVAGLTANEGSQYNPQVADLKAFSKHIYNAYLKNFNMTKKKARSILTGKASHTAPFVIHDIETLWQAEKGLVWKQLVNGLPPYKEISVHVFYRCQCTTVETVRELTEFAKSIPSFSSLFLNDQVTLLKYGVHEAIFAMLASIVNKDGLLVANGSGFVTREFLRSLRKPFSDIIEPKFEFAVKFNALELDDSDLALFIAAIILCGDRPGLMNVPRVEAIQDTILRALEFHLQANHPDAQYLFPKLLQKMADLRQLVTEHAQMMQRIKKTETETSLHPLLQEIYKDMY

[10] = target: T4, Peroxisome proliferator-activated receptor gamma (Homo sapiens, UniProt P37231); assay type: cell-based, HEK293
T4 sequence (P37231 whole entry): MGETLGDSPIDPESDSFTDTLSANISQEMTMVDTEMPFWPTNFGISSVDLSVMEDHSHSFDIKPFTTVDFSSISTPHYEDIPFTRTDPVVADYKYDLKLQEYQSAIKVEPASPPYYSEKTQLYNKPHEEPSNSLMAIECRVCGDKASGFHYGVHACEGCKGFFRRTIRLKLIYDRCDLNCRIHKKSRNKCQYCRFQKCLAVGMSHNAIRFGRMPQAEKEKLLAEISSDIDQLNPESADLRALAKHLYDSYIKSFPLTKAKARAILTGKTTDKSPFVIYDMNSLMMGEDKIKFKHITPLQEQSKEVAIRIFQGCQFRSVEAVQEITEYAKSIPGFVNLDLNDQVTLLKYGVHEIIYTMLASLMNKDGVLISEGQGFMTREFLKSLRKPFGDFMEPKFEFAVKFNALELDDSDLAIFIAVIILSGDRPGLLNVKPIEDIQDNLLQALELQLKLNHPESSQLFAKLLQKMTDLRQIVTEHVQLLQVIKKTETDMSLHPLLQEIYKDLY

[11] = Plasma Cmax in Sprague-Dawley rat at 0.45 mg/kg, po; assay type: ADME, organism-based; set-up: dose 0.45 mg/kg, route oral
Procedure, shortened: (§4)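 Male SD rats, single oral dose in 5% ethanol/10% HPCD/phosphate buffer pH 7.5-8.0, n = 8. One animal was killed at each of 5, 15, 30, 60, 90, 120, 240 and 360 min. EDTA plasma was analysed by turbulent-flow LC-MS/MS. Cmax, half-life and oral bioavailability were taken from the plasma curves, with bioavailability using a parallel i.v. arm.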

[12] = Half life in Sprague-Dawley rat at 0.45 mg/kg, po; assay type: ADME, organism-based; set-up: dose 0.45 mg/kg, route oral; conditions: in vivo; procedure, shortened: as §4
[13] = Clearance in Sprague-Dawley rat at 1.08 mg/kg, iv; assay type: ADME, organism-based; set-up: dose 1.08 mg/kg, route intravenous; conditions: in vivo; procedure, shortened: as §1
[14] = Volume of distribution in Sprague-Dawley rat at 1.08 mg/kg, iv; assay type: ADME, organism-based; set-up: dose 1.08 mg/kg, route intravenous; conditions: in vivo, read-out: Vss; procedure, shortened: as §2
[15] = Oral bioavailability in Sprague-Dawley rat at 2.29 mg/kg; assay type: ADME, organism-based; conditions: in vivo; procedure, shortened: as §2
[16] = Plasma Cmax in Sprague-Dawley rat at 2.29 mg/kg, po; assay type: ADME, organism-based; set-up: dose 2.29 mg/kg, route oral; procedure, shortened: as §2
[17] = Half life in Sprague-Dawley rat at 2.29 mg/kg, po; assay type: ADME, organism-based; set-up: dose 2.29 mg/kg, route oral; conditions: in vivo; procedure, shortened: as §1
[18] = Oral bioavailability in Sprague-Dawley rat at 0.45 mg/kg; assay type: ADME, organism-based; conditions: in vivo; procedure, shortened: as §4
[19] = Volume of distribution in Sprague-Dawley rat at 1.18 mg/kg, iv; assay type: ADME, organism-based; set-up: dose 1.18 mg/kg, route intravenous; conditions: in vivo, read-out: Vss; procedure, shortened: as §2
[20] = Oral bioavailability in Sprague-Dawley rat at 2.35 mg/kg; assay type: ADME, organism-based; conditions: in vivo; procedure, shortened: as §2
[21] = Clearance in Sprague-Dawley rat at 1.18 mg/kg, iv; assay type: ADME, organism-based; set-up: dose 1.18 mg/kg, route intravenous; conditions: in vivo; procedure, shortened: as §1
[22] = Half life in Sprague-Dawley rat at 2.35 mg/kg, po; assay type: ADME, organism-based; set-up: dose 2.35 mg/kg, route oral; conditions: in vivo; procedure, shortened: as §1
[23] = Plasma Cmax in Sprague-Dawley rat at 2.35 mg/kg, po; assay type: ADME, organism-based; set-up: dose 2.35 mg/kg, route oral; procedure, shortened: as §2

Compound	EC50 [2] [nM]	clearance [3] [mL/min/kg]	Vd [5] [L/kg]	Efficacy [6] [%]	Activity (L6 [7]) [%]	EC50 (L6 [8]) [nM]	EC50 [9] [nM]	EC50 [10] [nM]	Cmax [11] [ng/mL]	half-life [12] [h]	further results
O=C(O)Cc1ccc(OCC=C(c2ccc(Br)cc2)c2ccc(Br)cc2)cc1	> 10000	6	1.4	> 14	62	204	1100				half-life [1]: 7.45 h; Cmax [4]: 252 ng/mL
CC(C)(Oc1ccc(C(=O)c2ccc(Cl)cc2)cc1)C(=O)O [FENOFIBRIC ACID]	> 10000			> 94	70	3000	> 10000				
CN(CCOc1ccc(CC2SC(=O)NC2=O)cc1)c1ccccn1 (configuration not stated) [ROSIGLITAZONE]				> 24	58	5000					
O=C(O)Cc1cccc(OCC=C(c2ccc(Br)cc2)c2ccc(Br)cc2)c1	> 10000			> 19	78	224	830	> 10000	419	2.55	
CCO[C@@H](Cc1ccc(OCC=C(c2ccc(Br)cc2)c2ccc(Br)cc2)cc1)C(=O)O	390			93			540	590			clearance [13]: 21.4 mL/min/kg; Vd [14]: 2.3 L/kg; bioavailability [15]: 78%; Cmax [16]: 554 ng/mL; half-life [17]: 1.42 h
O=C(O)CCc1cccc(OCC=C(c2ccc(Br)cc2)c2ccc(Br)cc2)c1		27	5.3	< 10	59	615	5900		51	15.9	
O=C(O)CCc1ccc(OCC=C(c2ccc(Br)cc2)c2ccc(Br)cc2)cc1	> 10000			> 12	69	212	520				
O=C(O)Cc1ccc(OCC=C(c2ccc(Br)cc2)c2ccc(Br)cc2)c(Cl)c1		7	1.4	< 10	85	379	2300		241	3.02	bioavailability [18]: 130%
Cc1cc(SCC=C(c2ccc(Br)cc2)c2ccc(Br)cc2)ccc1OCC(=O)O	> 10000			> 22	75	3	17	> 10000			Vd [19]: 0.9 L/kg; bioavailability [20]: 95%; clearance [21]: 10 mL/min/kg; half-life [22]: 2.52 h; Cmax [23]: 887 ng/mL
